Assays:
[1] = AUC (0 to infinity) in HIV-seronegative healthy volunteers at 400 mg, po administered as single dose by LC-MS/MS; assay type: ADME, organism-based; set-up: dose 400 mg, route oral, time infinity; conditions: human, plasma
Summary of the method: (§1)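 Randomized crossover in HIV-seronegative volunteers: after an 8-h overnight fast, a single observed oral 400 mg dose was given alone or with 30 ml aluminium/magnesium/simethicone antacid, with a 5- to 12-day washout between visits. Plasma was sampled at 0.5–48 h and assayed by LC/MS/MS (13C6 internal standard, linear 5–10,000 ng/ml). Noncompartmental AUC was computed by the linear-log trapezoidal rule and reported as a geometric mean.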

[2] = test system: Homo sapiens; test: Ratio of drug level in HIV-infected patients at 400 mg, po treated after 2 hrs administration of 20 mg proton pump inhibitor omeprazole after 12 hrs to drug level in HIV-infected patients at 400 mg, po after 12 hrs; assay type: ADME, organism-based; conditions: in vivo
[3] = test system: Homo sapiens; test: Toxicity in HIV-seronegative healthy volunteers assessed as occurrence of mild headache at 400 mg, po administered as single dose; assay type: organism-based; conditions: in vivo
Summary of the method: (§2)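 Clinical adverse events were assessed during the two 12-h pharmacokinetic visits and at 24 and 48 h after a single oral 400 mg dose, given with or without 30 ml antacid. Events were graded with the 2004 Division of AIDS toxicity tables. Laboratory tests were run at screening and at 24 h post-dose.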

[4] = Terminal half life in human at 400 mg BID; assay type: ADME, organism-based; conditions: in vivo, read-out: beta t1/2 (converted)
[5] = AUC (0 to 12 hrs) in HIV-seronegative healthy volunteers at 400 mg, po administered as single dose by LC-MS/MS in presence of albuminium, magnesium and simethicone-containg antacid; assay type: ADME, organism-based; set-up: dose 400 mg, time < 12 hr, route oral; conditions: human, plasma; summary of the method: as §1
[6] = Cmax in HIV-seronegative healthy volunteers at 400 mg, po administered as single dose by LC-MS/MS in presence of albuminium, magnesium and simethicone-containg antacid; assay type: ADME, organism-based; set-up: dose 400 mg, route oral; conditions: human, in vivo
Summary of the method: (§3)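 Single fasted 400 mg oral dose was given alone or with 30 ml antacid in a crossover design with a 5- to 12-day washout. Fasting continued for 4 h post-dose. Plasma was assayed by LC/MS/MS (LLOQ 5 ng/ml). Cmax, Tmax and 12-h concentration were read visually from the profiles.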

[7] = Primary phase half life in human at 400 mg BID; assay type: ADME, organism-based; conditions: in vivo, read-out: alphat1/2 (converted)
[8] = test system: Homo sapiens; test: Toxicity in HIV-seronegative healthy volunteers assessed as occurrence of mild headache at 400 mg, po administered as single dose in presence of 30 ml albuminium, magnesium and simethicone-containg antacid; assay type: organism-based; conditions: in vivo; summary of the method: as §2
[9] = Tmax in HIV-seronegative healthy volunteers at 400 mg, po administered as single dose by LC-MS/MS in presence of albuminium, magnesium and simethicone-containg antacid; assay type: ADME, organism-based; conditions: human, in vivo; summary of the method: as §3
[10] = Drug level in HIV-seronegative healthy volunteers blood at 400 mg, po administered as single dose after 12 hrs by LC-MS/MS; assay type: ADME, organism-based; conditions: human, read-out: Drug uptake; summary of the method: as §3
[11] = test system: Homo sapiens; test: Ratio of AUC (0 to infinity) in HIV-seronegative healthy volunteers at 400 mg, po administered as single dose in presence of albuminium, magnesium and simethicone-containg antacid to AUC (0 to 12 hrs) in HIV-seronegative healthy volunteers at 400 mg, po administered as single dose; assay type: ADME, organism-based; conditions: in vivo
Summary of the method: (§4)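 Randomized crossover in HIV-seronegative volunteers: after an 8-h fast, a single oral 400 mg RAL dose was given with or without 30 ml antacid (2.7 g Mg hydroxide, 3 g Al hydroxide gel, 240 mg simethicone), with a 5–12 day washout. Plasma was sampled 0.5–48 h and assayed by LC/MS/MS (LLOQ 5 ng/ml). Noncompartmental analysis; log-transformed geometric mean ratios with 90% CI; paired t tests.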

[12] = test system: Homo sapiens; test: (§5) Ratio of Cmax in HIV-seronegative healthy volunteers at 400 mg, po administered as single dose in presence of albuminium, magnesium and simethicone-containg antacid to Cmax in HIV-seronegative healthy volunteers at 400 mg, po administered as single dose; assay type: ADME, organism-based; conditions: in vivo; summary of the method: as §4
[13] = Tmax in HIV-seronegative healthy volunteers at 400 mg, po administered as single dose by LC-MS/MS; assay type: ADME, organism-based; conditions: human, in vivo; summary of the method: as §3
[14] = test system: Homo sapiens; test: Ratio of AUC (0 to infinity) in HIV-infected patients at 400 mg, po treated after 2 hrs administration of 20 mg proton pump inhibitor omeprazole to AUC (0 to infinity) in HIV-infected patients at 400 mg, po; assay type: ADME, organism-based; conditions: in vivo
[15] = Cmax in HIV-seronegative healthy volunteers at 400 mg, po administered as single dose by LC-MS/MS; assay type: ADME, organism-based; set-up: dose 400 mg, route oral; conditions: human, in vivo; summary of the method: as §3
[16] = test system: Blood; test: as §5, with “drug level” for “Cmax”, “volunteers blood” for “volunteers”, “mg after 12 hrs,” for “mg,”; assay type: ADME, organism-based; conditions: human, in vivo; summary of the method: as §4
[17] = AUC (0 to infinity) in HIV-seronegative healthy volunteers at 400 mg, po administered as single dose by LC-MS/MS in presence of albuminium, magnesium and simethicone-containg antacid; assay type: ADME, organism-based; set-up: dose 400 mg, time infinity, route oral; conditions: human, plasma; summary of the method: as §1
[18] = Drug level in HIV-seronegative healthy volunteers blood at 400 mg, po administered as single dose after 12 hrs by LC-MS/MS in presence of albuminium, magnesium and simethicone-containg antacid; assay type: ADME, organism-based; conditions: human, read-out: Drug uptake; summary of the method: as §3
[19] = test system: Homo sapiens; test: Ratio of AUC (0 to 12 hrs) in HIV-seronegative healthy volunteers at 400 mg, po administered as single dose in presence of albuminium, magnesium and simethicone-containg antacid to AUC (0 to 12 hrs) in HIV-seronegative healthy volunteers at 400 mg, po administered as single dose; assay type: ADME, organism-based; conditions: in vivo; summary of the method: as §4
[20] = AUC (0 to 12 hrs) in HIV-seronegative healthy volunteers at 400 mg, po administered as single dose by LC-MS/MS; assay type: ADME, organism-based; set-up: dose 400 mg, time < 12 hr, route oral; conditions: human, plasma; summary of the method: as §1
[21] = test system: Homo sapiens; test: Ratio of Cmax in HIV-infected patients at 400 mg, po treated after 2 hrs administration of 20 mg proton pump inhibitor omeprazole to Cmax in HIV-infected patients at 400 mg, po; assay type: ADME, organism-based; conditions: in vivo

`Cc1nnc(C(=O)NC(C)(C)c2nc(C(=O)NCc3ccc(F)cc3)c(O)c(=O)n2C)o1` [RALTEGRAVIR] showed an AUC(0-inf) [1] of 3540 ng·h/mL, a Ratio [2] of 1.5 and an Activity [3] of 25%. The half-life [4] was 9 h, the AUC(0-t) at 12 h [5] was 3300 ng·h/mL and the Cmax [6] was 1440 ng/mL. For the same compound, the half-life [7] was 1 h, the Activity [8] was 42% and the Tmax [9] was 1 h. It also gave a concentration at 12 h [10] of 37 ng/mL, a Ratio [11] of 0.96 and a Ratio [12] of 1.53. It also gave a Tmax [13] of 3 h, a Ratio [14] of 3 and a Cmax [15] of 945 ng/mL. It also gave a Ratio [16] of 0.33, an AUC(0-inf) [17] of 3420 ng·h/mL and a concentration at 12 h [18] of 13 ng/mL. The Ratio [19] was 1.08, the AUC(0-t) at 12 h [20] was 3040 ng·h/mL and the Ratio [21] was 4.

From ChEMBL document CHEMBL1687816, “Effect of antacids on the pharmacokinetics of raltegravir in human immunodeficiency virus-seronegative volunteers” (Antimicrob Agents Chemother, 2010)
